In ChEMBL document CHEMBL1287662, “Potent neuroprotective role of novel melatonin derivatives for management of central neuropathy induced by acrylamide in rats” (2010):
Activity calls are given as the source filed them. The rule behind the calls is not given here.

How the values were obtained:
Rattus norvegicus [1] = test: Neuroprotective activity in Sprague-Dawley rat assessed as protection against acrylamide-induced decrease of glutathione peroxidase level at 50 mg/kg, ip administered 10 mins before acrylamide challenge for 3 days per week for 3 weeks by spectrofluorometrically (reference value: -43%); design: scale not given: the % may be the effect or the level left; conditions: route intraperitoneal
Rattus norvegicus [2] = test: Neuroprotective activity in Sprague-Dawley rat assessed as protection against acrylamide-induced increase of LDH level at 50 mg/kg, ip administered 10 mins before acrylamide challenge for 3 days per week for 3 weeks by spectrofluorometrically (reference value: 67%); conditions: route intraperitoneal
Rattus norvegicus [3] = test: Neuroprotective activity in Sprague-Dawley rat assessed as protection against acrylamide-induced decrease of creatine kinase level at 50 mg/kg, ip administered 10 mins before acrylamide challenge for 3 days per week for 3 weeks by spectrofluorometrically (reference value: -73%); design: scale not given: the % may be the effect or the level left; conditions: route intraperitoneal
Rattus norvegicus [4] = test: Neuroprotective activity in Sprague-Dawley rat assessed as protection against acrylamide-induced decrease in dopamine level at 50 mg/kg, ip administered 10 mins before acrylamide challenge for 3 days per week […] by spectrofluorometrically (reference value: -16%); format: functional; design: scale not given: the % may be the effect or the level left; conditions: route intraperitoneal
Rattus norvegicus [5] = test: Neuroprotective activity in Sprague-Dawley rat assessed as protection against acrylamide-induced increase of malondialdehyde level at 50 mg/kg, ip administered 10 mins before acrylamide challenge for 3 days per week […] by spectrofluorometrically (reference value: 31%); format: functional; conditions: route intraperitoneal
Rattus norvegicus [6] = test: Neuroprotective activity in Sprague-Dawley rat assessed as protection against acrylamide-induced decrease in adrenaline level at 50 mg/kg, ip administered 10 mins before acrylamide challenge for 3 days per week […] by ELISA (reference value: -40%); format: functional; design: scale not given: the % may be the effect or the level left; conditions: route intraperitoneal
Rattus norvegicus [7] = test: Neuroprotective activity in Sprague-Dawley rat assessed as protection against acrylamide-induced decrease of superoxide dismutase level at 50 mg/kg, ip administered 10 mins before acrylamide challenge for 3 days per week for 3 weeks by spectrofluorometrically (reference value: -32%); design: scale not given: the % may be the effect or the level left; conditions: route intraperitoneal
Rattus norvegicus [8] = test: Neuroprotective activity in Sprague-Dawley rat assessed as protection against acrylamide-induced decrease of glutathione level at 50 mg/kg, ip administered 10 mins before acrylamide challenge for 3 days per week […] by spectrofluorometrically (reference value: -27%); format: functional; design: scale not given: the % may be the effect or the level left; conditions: route intraperitoneal
Rattus norvegicus [9] = test: Neuroprotective activity in Sprague-Dawley rat assessed as protection against acrylamide-induced decrease in noradrenaline level at 50 mg/kg, ip administered 10 mins before acrylamide challenge for 3 days per week […] by ELISA (reference value: -21%); format: functional; design: scale not given: the % may be the effect or the level left; conditions: route intraperitoneal
Rattus norvegicus [10] = test: Neuroprotective activity in Sprague-Dawley rat assessed as protection against acrylamide-induced neuronal damage at 50 mg/kg, ip administered 10 mins before acrylamide challenge for 3 days per week for 2 weeks by histopathology analysis; format: functional, organism-based; design: dose 50 mg/kg; conditions: in the assay text read “for 3 weeks” for “for 2 weeks”
Method in brief: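 Rats (n = 10 per group) given agent at 50 mg/kg i.p. in 2% Tween 10 min before ACR at 50 mg/kg i.p., 3 days/week for 3 weeks. Brain tissue examined by light photomicrography for neuronal morphology (dark neurons, chromatin clumping, vacuoles), compared with control and ACR-only rats.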

Compound	Activity (Rattus norvegicus [1]) [%]	Activity (Rattus norvegicus [2]) [%]	Activity (Rattus norvegicus [3]) [%]	Activity (Rattus norvegicus [4]) [%]	Activity (Rattus norvegicus [5]) [%]	Activity (Rattus norvegicus [6]) [%]	Activity (Rattus norvegicus [7]) [%]	Activity (Rattus norvegicus [8]) [%]	Activity (Rattus norvegicus [9]) [%]	Activity (Rattus norvegicus [10])
COc1ccc2c(c1)c(CCNC(C)=O)c1sc(-c3c(C(C)=O)nn(-c4ccccc4)c3N)nn12	5	-45	6	10	-19	60	65	27	14	–
COc1ccc2c(c1)c(CCNC(C)=O)c1sc(C3=C(c4ccccc4)CC(=N)C(C#N)=C3N)nn12	8	-47	18	11	-20	63	71	27	28	–
COc1ccc2c(c1)c(CCNC(C)=O)cn2CN1CCOCC1	11	-55	30	19	-21	65	77	27	28	–
COc1ccc2c(c1)c(CCNC(C)=O)cn2-c1c[nH]nc1-c1ccccc1	3	-40	6	3	-17	60	41	9	11	–
COc1ccc2[nH]cc(CCNC(C)=O)c2c1 [MELATONIN]	38	-65	59	33	-22	67	135	82	32	Active
